# From PubChem
# rCAG RNA binder = binders of r(CAG) RNA repeats, primary screen, biochemical, fluorescence | r(CAG) RNA repeat, TO-PRO-1 dye displacement fluorescence | inhibition, % at 3 µM | AID 651821, 2012 | 370,000 tested, 1.3% active;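 active = inhibition above the plate cutoff, the mean of all test compounds on that plate plus 3 SD, cut at about 35% in these data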;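 also: higher means more dye released from RNA so lower well fluorescence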
# ABHD4 inh = ABHD4 inhibitors, primary screen, biochemical, fluorescence polarization, mouse; AID 720543, 2013; inhibition, % at 8.92 µM; 370,000 tested, 0.54% active; purified mABHD4, FP-Rh probe fluorescence polarization;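 active = inhibition exceeding the mean over every tested compound plus 3 SD, cut at about 30% in these data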
#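 System: mouse ABHD4 enzyme, wild type / Medium: HEPES pH 7.0, NaCl, Pluronic buffer / Reagent: FP-Rh activity-based fluorescent probe / Control set: S159A mutant high control, sample median low control / Detection: fluorescence polarization with parallel and perpendicular emission, 525/598 nm / Schedule: 45 min + 60 min at 25 °C / Compound dosing: 8.92 µM, single dose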
# HTRA1 inhibitor = HTRA1 serine protease inhibitors, primary screen, biochemical, fluorescence polarization, HTS | Q92743 | recombinant HTRA1, FP-rhodamine activity-based probe | inhibition, % at 5.96 µM | 340,000 tested, 0.5% active | AID 504803, 2011; in the data active = inhibition above about 36%
# PRMT1 inh = PRMT1 methyltransferase inhibitors, primary screen, biochemical, fluorescence polarization; Protein arginine N-methyltransferase 1 (Homo sapiens), Q99873; recombinant PRMT1, activity-based probe fluorescence polarization; inhibition, % at 2.79 µM; 370,000 tested, 1.3% active;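 active = inhibition above about 21% made by adding two undisclosed values, limit read from the data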
# Target sequence (Q99873 whole entry, looked up): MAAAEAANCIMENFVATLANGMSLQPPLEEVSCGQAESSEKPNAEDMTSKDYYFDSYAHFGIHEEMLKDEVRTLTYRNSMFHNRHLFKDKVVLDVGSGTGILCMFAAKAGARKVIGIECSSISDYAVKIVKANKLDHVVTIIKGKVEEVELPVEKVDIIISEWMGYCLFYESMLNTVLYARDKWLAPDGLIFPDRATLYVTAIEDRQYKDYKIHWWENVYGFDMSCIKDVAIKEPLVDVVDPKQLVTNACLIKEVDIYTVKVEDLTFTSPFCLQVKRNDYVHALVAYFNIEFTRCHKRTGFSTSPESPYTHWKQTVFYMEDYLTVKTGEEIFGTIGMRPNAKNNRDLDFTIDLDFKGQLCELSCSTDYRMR
# TCR CD3 inh = inhibitors of human TCR-CD3 interaction, primary screen, biochemical, fluorescence, TAMRA-labeled TCR probe | T-cell receptor (TCR) | inhibition, % at 9.4 µM | 360,000 tested, 0.37% active | AID 651800, 2012;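 also: recombinant mutant TCR 2C K166C tagged with TAMRA read by polarization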
# SIAE inh = human SIAE inhibitors, primary screen, biochemical, fluorescence polarization, FP-Rh probe, 1536-well HTS; 370,000 tested, 0.69% active; Sialate O-acetylesterase (Homo sapiens), Q9HAT2; AID 1053197, 2014; SIAE FP-Rh probe binding; inhibition, % at 9.66 µM;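 active = inhibition above a cutoff: mean of compounds within the control limits plus 3 SD of those, cut at about 17% in these data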
# BSA probe FL = compounds interfering with TAMRA-BSA probe, counter-screen for TCR-CD3 interaction inhibitor project, biochemical, fluorescence, TAMRA-labeled BSA; shares compounds with TCR CD3 inh; TAMRA-labeled BSA probe fluorescence counterscreen; inhibition, % at 9.4 µM; 1,200 tested, 10% active; AID 652035, 2013; in the data active = inhibition above about 23%
# TCR-CD3 inh conf = TCR-CD3 interaction inhibitors, retest, confirmation, biochemical, fluorescence, TAMRA-labeled TCR probe; shares compounds with TCR CD3 inh; TAMRA-labeled TCR probe fluorescence binding assay; inhibition, % at 9.4 µM; 1,200 tested, 48% active
# A number is an active result; . = inactive; / = no result shown; ! = a repeat was not active. Hits are enriched below; roughly 3.5% of the tested compounds scored in any of these assays. Rule as the data show it, unless noted: active = inhibition above about 19%; inactive = the rest.
SMILES,rCAG RNA binder,ABHD4 inh,HTRA1 inhibitor,PRMT1 inh,TCR CD3 inh,SIAE inh,BSA probe FL,TCR-CD3 inh conf
Cc1cccc(C(=O)OCC(=O)NC2CCCCCCC2)c1,.,.,.,.,.,.,/,/
COC(=O)Nc1ccc(S(=O)(=O)NNC(=O)c2c(O)c3ccccc3n(C)c2=O)cc1,.,.,.,.,56,.,.,25
CCOC(=O)c1cc(C#N)c(=S)[nH]c1C,.,.,.,.,.,.,/,/
CCN(CC)c1ccc(C=Nn2c(C)nnc2C)cc1,.,.,/,.,/,.,/,/
CC(C)CN1CN2Cc3ccccc3C2CS1(=O)=O (stereo not drawn),.,.,/,.,/,.,/,/
CCN(CC)S(=O)(=O)c1cccc(C(=O)N/N=C(\C)c2ccc(O)cc2O)c1,.,.,.,.,41,.,.,44
CCC[C@H]1[C@@H](NC(=S)Nc2ccccc2Cl)CC[C@@]23CCCN2C(=O)CCC[C@@H]13,/,.,/,.,/,.,/,/
CCOc1cccc(C2C(C(=O)c3ccco3)=C(O)C(=O)N2c2nnc(C)s2)c1 (stereo not drawn),.,.,.,.,.,.,/,/
O=C(Nc1cccc(C(=O)O)c1)/C(=C\c1ccc2c(c1)OCO2)NC(=O)c1ccccc1Br,.,.,.,.,.,.,/,/
O=C(NC1CCCCC1)C(C1CC1)n1c(=O)c(-c2ccco2)nc2ccccc21 (stereo not drawn),.,.,/,.,.,.,/,/
CCCS(=O)(=O)N1CCCC(C(=O)NCCCN(Cc2ccccc2)C(C)C)C1 (stereo not drawn),.,.,.,.,65,.,.,.
Cc1ccc(S(=O)(=O)NNC(=O)C(=O)NNS(=O)(=O)c2ccc(C)cc2)cc1,.,.,.,.,.,.,/,/
O=C(CC1C(=O)NCCN1Cc1cccc(F)c1)NCCCCCN1CCOCC1 (stereo not drawn),.,.,.,.,20,.,.,.
CCn1nc(NS(=O)(=O)c2ccccc2[N+](=O)[O-])c2cc3ccc(C)cc3nc21,/,/,.,/,/,/,/,/
O=C(Nc1nnc([C@H]2C[C@H](O)[C@@H](CO)O2)s1)c1cccc(Oc2ccccc2)c1,.,.,/,.,21,.,.,.
CC1=NN(C(=O)c2ccccc2Br)C(O)(c2ccc(Cl)cc2)C1 (stereo not drawn),.,.,.,.,28,.,.,.
O=S(=O)(c1ccc(NC(=S)NCCC(c2ccccc2)c2ccccc2)cc1)N1CCOCC1,.,.,.,.,33,.,.,.
Cn1nnc(NC(=S)NC(=O)/C=C/c2ccco2)n1,.,.,.,.,19,.,.,.
CC1(C)c2ccccc2N2CCC(=O)NC21/C=C/c1ccco1 (stereo not drawn),.,.,.,.,19,.,.,.
COc1ccc(CN2C3=NC(c4ccccc4)CC(=O)N3/C(=C\c3ccccc3)C2c2ccccc2)c(OC)c1 (stereo not drawn),/,.,/,.,/,.,/,/
COC(=O)Cn1c(=NC(=O)c2nc3ccccc3s2)sc2cc(S(N)(=O)=O)ccc21,.,.,.,.,.,.,/,/
Cc1ccccc1NC(=O)Cc1nc(COC(=O)c2ccc(Cl)nc2)cs1,.,.,.,.,.,.,/,/
Cn1c(NCc2ccc3occc3c2)nc2cc(-c3ccc(F)cc3)sc2c1=O,.,.,/,.,.,.,/,/
Cc1c(CCOC(=O)c2ccc(Cl)cc2Cl)sc[n+]1CC(=O)c1ccc(Br)cc1,.,.,.,.,.,.,/,/
CCOC(=O)C1=c2s/c(=C\c3ccncc3)c(=O)n2C(N)=C(C(=O)OC)C1c1ccncc1 (stereo not drawn),.,.,.,.,.,.,/,/
SMILES,rCAG RNA binder,ABHD4 inh,HTRA1 inhibitor,PRMT1 inh,TCR CD3 inh,SIAE inh,BSA probe FL,TCR-CD3 inh conf
O=C(c1ccccc1C(F)(F)F)N1CCC(Oc2cccnc2)CC1,.,.,/,.,/,.,/,/
C[C@@H]1Cn2cnc(C(=O)N3CCN(C(=O)OC(C)(C)C)CC3)c2C(=O)N1,.,.,/,.,20,.,.,.
COCCCNC(=O)C[C@@H]1C(=O)N2CCCC3=C2[C@@]1(C(=O)OC)CCCC3,.,.,/,.,/,.,/,/
Cc1nc2sc(C(=O)NCc3ccncc3)c(N)c2c(C)c1Cl,.,.,/,.,/,.,/,/
S=c1[nH]nc(-c2ccncc2)n1/N=C/C=C/c1ccccc1,.,.,.,.,.,.,/,/
NC(=O)[C@H]1CC2(CC(c3cccc(NC(=O)CC(c4ccccc4)c4ccccc4)c3)=NO2)CN1C(=O)CC(c1ccccc1)c1ccccc1 (stereo partly drawn),.,.,.,.,22,.,.,.
S=c1[nH]nc(-c2n[nH]c3c2CCC3)n1N=Cc1ccco1,.,.,/,.,/,.,/,/
Cc1cc2cc(CNC(=O)c3ccc(S(=O)(=O)N4CCOCC4)cc3)ccc2n1C,.,.,.,.,48,.,.,.
O=C(NNC(=S)NC(=O)c1cccnc1)c1ccc(F)cc1,.,.,.,.,23,.,.,28
CCCc1nnc(NC(=O)C23CC4CC(CC(C4)C2)C3)s1,.,.,.,.,.,.,/,/
Cc1cc(C(=O)N/N=C/c2c(CO)cnc(C)c2O)c2ccccc2n1,.,.,.,.,23,.,.,.
O=C(NNC(=O)OCc1ccccc1)OCc1ccccc1,.,.,.,.,111,.,.,.
CCOC(=O)Cn1c(=NC(=O)c2cc(-c3cccs3)nc3ccccc23)sc2cc(S(N)(=O)=O)ccc21,.,.,.,.,38,.,.,21
COC(=O)Cn1c(=NC(=O)c2cc(-c3cccs3)nc3ccccc23)sc2cc(S(N)(=O)=O)ccc21,.,.,.,.,57,.,.,31
O=C(CCl)NNC(=O)c1c(O)c2ccccc2[nH]c1=O,.,.,.,.,66,.,.,50
Cc1ccc(C(=O)Nc2cccc3[nH]c(C(F)(F)F)nc23)cc1,.,.,.,.,.,.,/,/
CC(CCc1ccccc1)NC(=O)COC(=O)c1ccc(NC(=O)CC#N)cc1 (stereo not drawn),.,.,.,.,30,.,.,.
O=C(Cc1ccccc1)NC1CCCc2c1cnn2-c1ccc(F)cc1F (stereo not drawn),/,.,/,.,/,.,/,/
Cc1cc2cc(CNC(=O)c3ccc(S(=O)(=O)N(C)C)cc3)ccc2n1C,.,.,.,.,25,.,.,.
O=C(N/N=C/c1c(Cl)nc2ccccn2c1=O)c1cccnc1,.,.,.,.,29,.,.,.
